Experimental data reported in ChEMBL document CHEMBL1145462, “In vivo pharmacodynamic activity of the glycopeptide dalbavancin” (Antimicrob Agents Chemother, 2007).
Converted amounts (≈) assume the structure as drawn.

Columns and labels:
Streptococcus pneumoniae [1] = assay: AUC/MIC ratio of Streptococcus pneumoniae ATCC 10813 infected neutropenic mouse thigh infection model at 1.34 mg/kg, ip administered every 24 hrs by static effect experiment; type: functional; settings: route intraperitoneal
Staphylococcus aureus [2] = assay: AUC/MIC ratio of Staphylococcus aureus 31005 infected neutropenic mouse thigh infection model at 49.3 mg/kg, ip administered every 24 hrs by static effect experiment; type: functional; settings: route intraperitoneal
Staphylococcus aureus [3] = assay: AUC/MBC ratio of Staphylococcus aureus 33591 infected neutropenic mouse thigh infection model at 22.3 mg/kg, ip administered every 24 hrs by static effect experiment; type: functional; settings: route intraperitoneal
Staphylococcus aureus [4] = assay: AUC/MBC ratio of Staphylococcus aureus 307109 infected neutropenic mouse thigh infection model at 31 mg/kg, ip administered every 72 hrs by static effect experiment; type: functional; settings: route intraperitoneal
Staphylococcus aureus [5] = assay: AUC/MBC ratio of Staphylococcus aureus 31005 infected neutropenic mouse thigh infection model at 67.7 mg/kg, ip administered every 72 hrs by static effect experiment; type: functional; settings: route intraperitoneal
Streptococcus pneumoniae [6] = assay: AUC/MIC ratio of Streptococcus pneumoniae 1199 infected neutropenic mouse thigh infection model at 0.85 mg/kg, ip administered every 72 hrs by 1-log killing experiment; type: functional; settings: route intraperitoneal
Staphylococcus aureus [7] = assay: AUC/MIC ratio of Staphylococcus aureus ATCC 25923 infected neutropenic mouse thigh infection model at 185 mg/kg, ip administered every 72 hrs by 1-log killing experiment; type: functional; settings: route intraperitoneal
Staphylococcus aureus [8] = assay: AUC/MBC ratio of methicillin-resistant Staphylococcus aureus infected neutropenic mouse thigh infection model at 62 mg/kg, ip administered every 72 hrs by 1-log killing experiment; type: functional; settings: route intraperitoneal
Staphylococcus aureus [9] = assay: AUC/MIC ratio of Staphylococcus aureus 33591 infected neutropenic mouse thigh infection model at 33.5 mg/kg, ip administered every 24 hrs by 2-log killing experiment; type: functional; settings: route intraperitoneal
Streptococcus pneumoniae [10] = assay: AUC/MIC ratio of Streptococcus pneumoniae ATCC 10813 infected neutropenic mouse thigh infection model at 0.82 mg/kg, ip administered every 72 hrs by 2-log killing experiment; type: functional; settings: route intraperitoneal
Staphylococcus aureus [11] = assay: AUC/MIC ratio of Staphylococcus aureus ATCC 25923 infected neutropenic mouse thigh infection model at 214 mg/kg, ip administered every 72 hrs by 2-log killing experiment; type: functional; settings: route intraperitoneal
Streptococcus pneumoniae [12] = assay: AUC/MIC ratio of Streptococcus pneumoniae 1329 infected neutropenic mouse thigh infection model at 1.18 mg/kg, ip administered every 24 hrs by 1-log killing experiment; type: functional; settings: route intraperitoneal
Staphylococcus aureus [13] = assay: AUC/MBC ratio of Staphylococcus aureus 31005 infected neutropenic mouse thigh infection model at 127 mg/kg, ip administered every 72 hrs by 2-log killing experiment; type: functional; settings: route intraperitoneal
[14] = AUC in bacterial pathogen-infected neutropenic Swiss ICR mouse thigh infection model at 40 mg/kg, ip; type: ADME, organism-based; set-up: dose 40 mg/kg, route intraperitoneal; settings: in vivo
How it was run: (§1)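 Thigh-infected neutropenic mice received single intraperitoneal doses (2.5, 5, 10, 20, 40, 80 mg/kg; 0.2 ml/dose). Blood was drawn by retroorbital aspiration from groups of three mice at 0.5, 1, 2, 4, 6, 24, 48, 72 and 96 h. Plasma levels were measured by microbiologic assay with Bacillus subtilis (detection limit 0.10 mg/liter). Noncompartmental analysis was used: half-life by linear least-squares regression, AUC by trapezoidal rule.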

[15] = (§2) Half life in bacterial pathogen-infected neutropenic Swiss ICR mouse thigh infection model at 40 mg/kg, ip; type: ADME, organism-based; set-up: dose 40 mg/kg, route intraperitoneal; settings: in vivo; how it was run: as §1
[16] = Cmax in bacterial pathogen-infected neutropenic Swiss ICR mouse thigh infection model at 40 mg/kg, ip; type: ADME, organism-based; set-up: dose 40 mg/kg, route intraperitoneal; settings: in vivo; how it was run: as §1
Streptococcus pneumoniae [17] = assay: Bactericidal activity against penicillin-susceptible Streptococcus pneumoniae ATCC 10813 infected neutropenic Swiss ICR mouse thigh infection model assessed as drug level causing 2-log reduction of bacterial count at 0.71 mg/kg, ip dosed every 72 hrs; type: functional; settings: route intraperitoneal
How it was run: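 Neutropenic mice (cyclophosphamide ip 150 mg/kg day −4, 100 mg/kg day −1, then every 48 h) received 0.1 ml log-phase inoculum per thigh under halothane. Intraperitoneal dalbavancin started 2 h later and was given for 6 days at q12h, q24h, q36h or q72h, two mice per regimen. Thigh CFU were counted at 144 h. Endpoint doses relative to start-of-therapy counts came from Hill-model nonlinear regression and are expressed per 24 h.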

Streptococcus pneumoniae [18] = assay: Bactericidal activity in Streptococcus pneumoniae ATCC 10813 infected neutropenic mouse thigh infection model assessed as drug level causing 1-log reduction of bacterial count at 4.13 mg/kg/6days; type: functional
Staphylococcus aureus [19] = assay: Antibacterial activity against Staphylococcus aureus 33591 by microdilution method; type: functional
How it was run: (§3)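 MICs in duplicate on at least two occasions by standard CLSI broth microdilution; S. aureus grown and quantified in Mueller-Hinton broth/agar.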

Staphylococcus aureus [20] = assay: Antibacterial activity against Staphylococcus aureus Smith by microdilution method; type: functional; how it was run: as §3
[21] = Cmax in bacterial pathogen-infected neutropenic Swiss ICR mouse thigh infection model at 2.5 mg/kg, ip; type: ADME, organism-based; set-up: dose 2.5 mg/kg, route intraperitoneal; settings: in vivo
How it was run: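 Single-dose serum PK in thigh-infected neutropenic mice; intraperitoneal dalbavancin (0.2 ml/dose) at 2.5–80 mg/kg. Blood from groups of three mice at 0.5–96 h by retroorbital aspiration; plasma level by Bacillus subtilis microbiologic assay (detection limit 0.10 mg/liter). Noncompartmental analysis; AUC by trapezoidal rule from mean concentrations, extrapolated to infinity.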

[22] = Half life in bacterial pathogen-infected neutropenic Swiss ICR mouse thigh infection model at 5 mg/kg, ip; type: ADME, organism-based; set-up: dose 5 mg/kg, route intraperitoneal; settings: in vivo; how it was run: as §1
Mus musculus = assay: AUC in bacterial pathogen-infected neutropenic Swiss ICR mouse thigh infection model at 10 mg/kg, ip; type: ADME, organism-based; set-up: dose 10 mg/kg, route intraperitoneal; settings: in vivo; how it was run: as §1
[23] = AUC in bacterial pathogen-infected neutropenic Swiss ICR mouse thigh infection model at 20 mg/kg, ip; type: ADME, organism-based; set-up: dose 20 mg/kg, route intraperitoneal; settings: in vivo; how it was run: as §1
[24] = as §2; type: ADME, organism-based; set-up: dose 40 mg/kg, route intraperitoneal; settings: in vivo; how it was run: as §1; remark: listed apart in the source
Streptococcus pneumoniae [25] = assay: Bactericidal activity in ip dosed penicillin-susceptible Streptococcus pneumoniae ATCC 10813 infected neutropenic mouse thigh infection model assessed as reduction of colony count after 48 hrs by time kill study; type: functional, Thigh muscle
How it was run: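 Neutropenic mice with thigh infection treated 2 h post-inoculation with single ip doses of 0.625, 1.25, 2.5, 5 or 10 mg/kg. Two mice per time point, sampled 0.5–96 h, with untreated controls. Thighs processed for CFU, reported as mean ± standard deviation log10 CFU/thigh.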

## CN[C@H]1C(=O)N[C@@H]2Cc3ccc(cc3)Oc3cc4cc(c3O[C@@H]3O[C@H](C(=O)O)[C@@H](O)[C@H](O)[C@H]3NC(=O)CCCCCCCCC(C)C)Oc3ccc(cc3Cl)[C@@H](O)[C@@H]3NC(=O)[C@H](NC(=O)[C@@H]4NC(=O)[C@@H](NC2=O)c2cc(cc(O)c2Cl)Oc2cc1ccc2O)c1ccc(O)c(c1)-c1c(O[C@H]2O[C@H](CO)[C@@H](O)[C@H](O)[C@@H]2O)cc(O)cc1[C@@H](C(=O)NCCCN(C)C)NC3=O [DALBAVANCIN]
Streptococcus pneumoniae [1]
  RatioAUC/MIC: 7.5
Staphylococcus aureus [2]
  RatioAUC/MIC: 483
Staphylococcus aureus [3]
  Ratio: 46
Staphylococcus aureus [4]
  Ratio: 11.3
Staphylococcus aureus [5]
  Ratio: 112
Streptococcus pneumoniae [6]
  RatioAUC/MIC: 12.1
Staphylococcus aureus [7]
  RatioAUC/MIC: 317
Staphylococcus aureus [8]
  Ratio: 48.8
Staphylococcus aureus [9]
  RatioAUC/MIC: 157
Streptococcus pneumoniae [10]
  RatioAUC/MIC: 1.6
Staphylococcus aureus [11]
  RatioAUC/MIC: 367
Streptococcus pneumoniae [12]
  RatioAUC/MIC: 23.5
Staphylococcus aureus [13]
  Ratio: 217
[14]
  AUC: 5360 µg·h/mL
[15]
  half-life: 9.7 h
[16]
  Cmax: 663 µg/mL
Streptococcus pneumoniae [17]
  Activity: 0.82
Streptococcus pneumoniae [18]
  Activity: 4.38
Staphylococcus aureus [19]
  MBC: 0.25 µg/mL (≈ 0.138 µM)
  MIC: 0.12 µg/mL (≈ 0.0661 µM)
Staphylococcus aureus [20]
  MBC: 0.25 µg/mL (≈ 0.138 µM)
  MIC: 0.06 µg/mL (≈ 0.033 µM)
[21]
  Cmax: 7.4 µg/mL
[22]
  half-life: 9.6 h
Mus musculus
  AUC: 579 µg·h/mL
[23]
  AUC: 2260 µg·h/mL
[24]
  half-life: 10.4 h
Streptococcus pneumoniae [25]
  Activity: 4
